The list is not random: actives were taken first. Their share in the collection is about 2%.
AI-2 QS mod: Vibrio harveyi AI-2 quorum sensing modulators, primary screen, JMH597 strain, luminescence/OD600 ratio. Vibrio harveyi JMH597 AI-2 luminescence/OD600 ratio, 9 h; hits give low values; strain lacks LuxN and CqsS sensors; 0 = neutral-control median. activity change, % at 7.5 µM. 0.4% of 300,000 active; in the data active = activity change below about -75%, passing the limit was not always enough;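 also: luminescence divided by OD600 gain over 9 h not by final OD600 alone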
T cruzi inh: inhibitors of intracellular T. cruzi growth, primary screen, luminescence, NIH3T3 host cells. 1.4% of 300,000 active. T. cruzi beta-gal in NIH3T3, 90 h. inhibition, % (test concentration not listed);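 active = mean inhibition across valid replicates above about 55%, limit read from the data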;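 also: signal also drops with host cell toxicity which is not excluded here; higher percent means less beta-gal luminescence so fewer parasites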
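System: Mouse NIH/3T3 fibroblasts infected with β-gal-expressing T. cruzi Tulahuen C4 | Quantity: NIH/3T3 cells, 5,000 per well | Reagent: 5000 reporter trypomastigotes per well | Dosing: Compound pinned at 50 nL/well, DMSO | Schedule: 3 h host attachment, then at least 90 h co-culture | Detection: GalScreen luminescence, 60 min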
ARNT TACC3 PPI: disruptors of ARNT/TACC3 protein interaction, primary screen, biochemical, AlphaScreen, single concentration | AlphaScreen His-ARNT PAS-B/GST-TACC3 binding, luminescence; TACC3 fragment carries E629A point mutation | inhibition, % at 9.99 µM | 0.66% of 390,000 active;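 active = mean inhibition of replicates at least 50% and at least half of replicates each reaching 50%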
HIF act: HIF pathway transcriptional activators, primary screen, cell-based, U2OS HRE-luciferase, luminescence | activation, % at 7.5 µM (by protocol) | U2OS HRE-luciferase reporter; normalized: DMSO 0%, desferrioxamine 100% | AID 1910, 2009 | 0.32% of 300,000 active;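 active = mean activation of at least 10% of the iron chelator positive control signal, with at least half of replicates also reaching 10%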
Of the large screens only hits and unclear results are named; the others gave an inactive call.

Nc1nc(CN2CCCCCC2)nc(Nc2ccccc2)n1	ARNT TACC3 PPI 51.6
CO[C@@H]1CN(C)C(=O)c2cc(NC(=O)Nc3ccccc3F)ccc2OC[C@H](C)N(C)C[C@H]1C	none (no result: AI-2 QS mod, T cruzi inh, HIF act)
O=c1[nH]c(/C=C\c2ccc(O)c(O)c2)nc(O)c1[N+](=O)[O-]	ARNT TACC3 PPI 37
Cc1cccc(N2C(=O)C(Oc3ccc(Cl)cc3Cl)C2C(=O)O)c1C (stereo not given)	none
CC(=O)N1CCC(=NNC(=O)c2cc3ccccc3cc2O)CC1	HIF act 45
CC(C)(C)OC(=O)NCCC(=O)N/N=C/c1cccc2cccnc12	ARNT TACC3 PPI 69
O=C(CNC1CCN(Cc2ccccc2)CC1)Nc1ccc(S(=O)(=O)N2CCCCC2)cc1	T cruzi inh 55
CC(/C=C/c1ccccc1)=N/NC(=O)c1cnccn1	none
COc1cccc2c1C(=N)c1c(O)c3c(c(O)c1C2=O)CC(O)(C(C)=O)CC3OC1CC(N)C(O)C(C)O1 (stereo not given)	ARNT TACC3 PPI 49 (no result: AI-2 QS mod, T cruzi inh, HIF act)
C[C@@H]1CN([C@H](C)CO)C(=O)c2cc(NS(=O)(=O)c3ccccc3)ccc2O[C@@H](C)CCCCO[C@@H]1CN(C)CC1CC1	none (no result: AI-2 QS mod, T cruzi inh, HIF act)
O=S(=O)(CC(CN1CCCCC1)N1CCCCC1)c1ccc2ccccc2c1 (stereo not given)	T cruzi inh 71
CO[C@@H]1CN(C)C(=O)c2cc(NS(C)(=O)=O)ccc2OC[C@@H](C)N(C(=O)C2CCCC2)C[C@@H]1C	none (no result: AI-2 QS mod, T cruzi inh, HIF act)
O=C(Nc1ccccc1-c1nnc(SCc2ccccc2)o1)c1ccccc1	none
O=C(Nc1ccccc1)N1CCCCN2[C@H](CO)[C@@H](c3ccc(C#CC4CC4)cc3)[C@@H]2C1	ARNT TACC3 PPI active (no result: AI-2 QS mod, T cruzi inh, HIF act)
CCCCCc1ccc(-c2ccc(/C=C/C(=O)O)cc2)nc1	AI-2 QS mod -89
C/C(=N\NC(=O)c1ccc(CN2CCc3ccccc3C2)cc1)c1ccccc1O	T cruzi inh 64
Cc1ccc(Nc2nc(NCc3ccco3)c3ccccc3n2)cc1	T cruzi inh 66
COc1ccc(S(=O)(=O)N(C)C[C@@H]2Oc3ccc(NS(=O)(=O)c4ccc(C)cc4)cc3CC(=O)N([C@H](C)CO)C[C@H]2C)cc1	none (no result: AI-2 QS mod, T cruzi inh, HIF act)
COCC(=O)N(C)C[C@H]1Oc2ncc(-c3ccc(F)cc3)cc2C(=O)N([C@H](C)CO)C[C@@H]1C	none (no result: AI-2 QS mod, T cruzi inh, HIF act)
CCCNc1ncc2c(=O)[nH][nH]c(=O)c2n1	ARNT TACC3 PPI 81 (no result: AI-2 QS mod, T cruzi inh, HIF act)
CCc1cccc2sc(N(CCCN3CCOCC3)C(=O)CS(=O)(=O)c3ccccc3)nc12	none
Cc1ccc(OCCOCCN2CCCC2)c(Br)c1	T cruzi inh 57
COc1ccc2[nH]cc(C(=O)CCl)c2c1	T cruzi inh 61
Cc1ccc(S(=O)(=O)N(C)C[C@H]2OCCCC[C@H](C)Oc3ccc(NC(=O)NC(C)C)cc3C(=O)N([C@H](C)CO)C[C@@H]2C)cc1	none (no result: AI-2 QS mod, T cruzi inh, HIF act)
O=C(N=Nc1c(O)[nH]c2ccc(Br)cc12)c1cc(-c2cccs2)nc2ccccc12	T cruzi inh 56
CCOC(=O)c1c(NC(=O)/C=C\C(=O)O)sc(C)c1-c1ccccc1	none
C[C@@H]1CN([C@@H](C)CO)C(=O)c2cc(NS(=O)(=O)c3ccc(F)cc3)ccc2O[C@@H](C)CCCCO[C@@H]1CN(C)C(=O)Nc1ccc(F)cc1	none (no result: AI-2 QS mod, T cruzi inh, HIF act)
C[C@H](O)C#Cc1cnc2c(c1)C(=O)N([C@@H](C)CO)C[C@@H](C)[C@H](CN(C)Cc1cccc(F)c1)O2	none (no result: AI-2 QS mod, T cruzi inh, HIF act)
COc1ccc(NC(=O)N(C)C[C@H]2OCCCC[C@@H](C)Oc3ccc(NS(=O)(=O)c4cn(C)cn4)cc3C(=O)N([C@@H](C)CO)C[C@@H]2C)cc1	none (no result: AI-2 QS mod, T cruzi inh, HIF act)
Cc1nn(-c2ccccc2)c2c1C(c1ccc([N+](=O)[O-])cc1)N1C(=N2)C(=O)Nc2ccccc21 (stereo not given)	none
Cc1ccc(S(=O)(=O)c2ccccc2)cc1S	T cruzi inh 62.3 (no result: ARNT TACC3 PPI)
COc1cccc(C2C=C(c3cccs3)Nc3ncnn32)c1OC (stereo not given)	ARNT TACC3 PPI 28
C[C@@H]1CN([C@@H](C)CO)C(=O)c2cc(C#CC3CC3)cnc2O[C@H]1CN(C)C(=O)c1ccc(F)cc1	none (no result: AI-2 QS mod, T cruzi inh, HIF act)
Cc1cc(C)nc(N/N=C/C=C/c2ccccc2)n1	none
CCOc1ccc(/C=N/n2cc(-c3ccccc3)[nH]c2=S)cc1	T cruzi inh 73
CC(=O)N1[C@@H]2c3cccc(=O)n3C[C@@H]2[C@@H](CO)[C@@H]1C(=O)N[C@@H](C)c1ccccc1	none (no result: AI-2 QS mod, T cruzi inh, HIF act)
Cc1cc(OCCCCCN2CCCC2)ccc1Cl	T cruzi inh 67
S=c1[nH]nc(-c2ccccn2)n1/N=C/c1ccc(Br)s1	ARNT TACC3 PPI 99
CC1(C)CC(N2CCN(c3ccccc3)CC2)=CC(=[N+]2CCCC2)C1	T cruzi inh 68
CO[C@@H]1CN(C)C(=O)c2cc(NC(=O)C3CC3)ccc2OC[C@H](C)N(C(=O)CN2CCOCC2)C[C@H]1C	none (no result: AI-2 QS mod, T cruzi inh, HIF act)
O=C(CN1CCN(c2cccc(Cl)c2)CC1)Nc1ccc([N+](=O)[O-])cc1C(=O)Nc1ccccc1F	T cruzi inh 65 (no result: ARNT TACC3 PPI)
Cc1ccc(C=Nc2cccnc2N)cc1	none
CO[C@H]1CN(C)C(=O)c2ccc(NC(C)=O)cc2OC[C@@H](C)N(C(=O)c2ccccc2F)C[C@@H]1C	none (no result: AI-2 QS mod, T cruzi inh, HIF act)
COc1ccccc1C(=O)Nc1ccc2c(c1)C(=O)N(C)[C@@H]1CC[C@@H](CC(=O)NCCc3ccncc3)O[C@H]1CO2	none (no result: AI-2 QS mod, T cruzi inh, HIF act)
Cc1ccc(/C=C(\C#N)c2nn(-c3ccccc3)c(N)c2C#N)cc1	HIF act 9.8
CN(C)CCCNC(=O)C[C@H]1CC[C@@H]2[C@H](COc3ccc(NS(C)(=O)=O)cc3C(=O)N2C)O1	none (no result: AI-2 QS mod, T cruzi inh, HIF act)
Cc1cc(OCCn2cnc3ccccc3c2=O)ccc1[N+](=O)[O-]	none
O=c1cc(O)nc[nH]1	none
O=C(Nc1ccccc1)N1CCCCN2[C@H](CO)[C@H](c3ccc(C#Cc4ccccn4)cc3)[C@H]2C1	ARNT TACC3 PPI 11 (no result: AI-2 QS mod, T cruzi inh, HIF act)
O=C(CC1SC(=Nc2ccc(OC(F)F)cc2)N(CCC2=CCCCC2)C1=O)Nc1ccccc1F (stereo not given)	T cruzi inh inconclusive
Cc1ccc(C)c(N2CCN(C(=O)c3ccc(Cn4c(=S)[nH]c5ccc(N6CCOCC6)cc5c4=O)cc3)CC2)c1	T cruzi inh 75
COc1ccc(NC(=O)c2cc([N+](=O)[O-])ccc2NC(=O)CNCc2ccccn2)c(OC)c1	ARNT TACC3 PPI 46
CCNC(=O)[C@H]1[C@H](CO)[C@H]2Cn3c(ccc(-c4ccccc4)c3=O)[C@H]2N1CC1CC1	none (no result: AI-2 QS mod, T cruzi inh, HIF act)
c1ccc(CCCCc2ccncc2)cc1	none (no result: AI-2 QS mod, T cruzi inh, HIF act)
COc1ccccc1NC(=O)CN1CCC(c2nc3ccc(C)cc3[nH]2)CC1	none

Bioassay records: PubChem, Broad Institute
